Tests used:
[1] = target: T1, 14M_zTDP2^cat (humanized zebrafish TDP2 catalytic domain) (Danio rerio, UniProt Q5XJA0, A139S/C239T/C322L/D120S/K240R/K309Q/K314L/L136N/P317T/R321K/S320C/T315G/V316I/V319A/Y318A); test: 14M_zTDP2^cat fluorescence-based biochemical assay; details: for TDP2 inhibition, SAR statement: compared with hit 11a; for LE (ligand efficiency): LE = 1.4 x pIC50 / HAC; for LELP (ligand efficiency dependent lipophilicity): LELP = LE / cLogP as printed; for LLE (lipophilic ligand efficiency): LLE = pIC50 - cLogP
T1 sequence (Q5XJA0 120-369 D120S/L136N/A139S/C239T/K240R/K309Q/K314L/T315G/V316I/P317T/Y318A/V319A/S320C/R321K/C322L): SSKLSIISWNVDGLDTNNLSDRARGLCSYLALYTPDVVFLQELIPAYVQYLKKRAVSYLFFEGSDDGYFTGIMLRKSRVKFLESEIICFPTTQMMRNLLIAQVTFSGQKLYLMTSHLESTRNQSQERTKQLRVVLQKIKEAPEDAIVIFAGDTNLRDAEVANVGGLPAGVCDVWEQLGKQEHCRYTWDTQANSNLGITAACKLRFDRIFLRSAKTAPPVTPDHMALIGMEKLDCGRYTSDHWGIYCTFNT
Outline: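 Humanized zebrafish TDP2 catalytic domain (residues 120–369), 6.25 pM final, pre-incubated 10 min with test compound in pH 7.4 Tris buffer (10 mM MgCl₂, 80 mM KCl, 0.05% Tween-20, 1 mM DTT). Reaction started with 1 μM (final) FAM-phosphotyrosyl-GATCT-BHQ-1 substrate at 25 °C. Fluorescence ([…]) read kinetically over 60 min. % inhibition normalised to DMSO and no-enzyme controls. IC₅₀ fitted from 10–12 concentrations.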

[2] = target: T2, SUMO hTDP2^cat (Homo sapiens, UniProt O95551); test: SUMO hTDP2^cat fluorescence-based biochemical assay
T2 sequence (O95551 110-362): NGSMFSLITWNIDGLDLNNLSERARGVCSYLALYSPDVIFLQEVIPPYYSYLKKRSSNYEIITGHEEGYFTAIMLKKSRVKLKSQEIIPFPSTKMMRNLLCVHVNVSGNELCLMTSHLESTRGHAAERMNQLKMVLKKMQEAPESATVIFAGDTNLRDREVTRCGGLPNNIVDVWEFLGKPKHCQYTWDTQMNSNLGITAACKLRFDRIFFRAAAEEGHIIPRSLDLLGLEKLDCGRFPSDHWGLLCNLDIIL

CCOc1ccc2nc(NC(=N)N)nc(C)c2c1 [Compound 11b, 1-(6-Ethoxy-4-methylquinazolin-2-yl) guanidine]
TDP2 inhibition, SAR statement [1]: did not interfere significantly with the activity

Cc1ccc(-c2nn3c(-c4ccco4)nnc3s2)cc1C [Compound 19a, 6-(3,4-Dimethylphenyl)-3-(furan-2-yl)-[1,2,4]triazolo[3,4-b][1,3,4] thiadiazole]
LE (ligand efficiency) [1]: 0.30
LELP (ligand efficiency dependent lipophilicity) [1]: 14
LLE (lipophilic ligand efficiency) [1]: 0.29

Cc1nc(NC(=N)N)nc2ccc(Cl)cc12.Cl [Compound 11c, 1-(6-Chloro-4-methylquinazolin-2-yl) guanidine hydrochloride]
inhibitory activity ([1]; up to 200 µM, vs. 11a): abrogated completely the inhibitory activity

COc1ccc2nc(NC(=N)N)nc(C)c2c1 [Compound 11a, 1-(6-Methoxy-4-methylquinazolin-2-yl) guanidine]
LE (ligand efficiency) [1]: 0.32
LELP (ligand efficiency dependent lipophilicity) [1]: 4.9
LLE (lipophilic ligand efficiency) [1]: 2.3
IC50 [2]: 113 ± 10 µM

COc1ccc2nc(NC(=N)N)[nH]c(=O)c2c1 [Compound 15, 1-(6-Methoxy-4-oxo-3,4-dihydroquinazolin-2-yl)guanidine]
TDP2 inhibition, SAR statement [1]: no inhibition was observed

COc1ccc2nc(Nc3nc(C)c(C)c(=O)[nH]3)nc(C)c2c1 [Compound 12a, 2-((6-Methoxy-4-methylquinazolin-2-yl)amino)-5,6-dimethylpyrimidin-4(3H)-one]
fold increase in potency over the original HTS hit 11a ([2]; ratio of IC50 values): 6.4 fold

COc1ccccc1-c1nn2c(-c3ccco3)nnc2s1 [Compound 19b, 3-(Furan-2-yl)-6-(2-methoxyphenyl)-[1,2,4]triazolo[3,4-b][1,3,4]thiadiazole]
TDP2 inhibition ([1]; concentrations up to 100 µM): did not exhibit significant TDP2 inhibition
